Activity calls are given as the source filed them. The rule behind the calls is not given here.
How the values were obtained:
[1] = system: Thoracic aorta; assay: Ex vivo vasorelaxant activity in Wistar rat endothelium thoracic aortic ring assessed as reduction of KCl-induced contraction in presence of guanylate cyclase inhibitor ODQ; assay type: functional
Procedure, shortened: (§1)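 Endothelium-denuded thoracic aortic rings from male Wistar rats (250–350 g) in oxygenated Tyrode-type buffer at 37 °C, isometric tension recording. Rings precontracted with 30 mM KCl, then 3-fold increasing compound concentrations (1 nM–10 µM) added, also with 1 µM ODQ preincubated. Emax as % of KCl tone; pIC50; mean ± SE of 6–10 experiments.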

[2] = system: Liver; assay: Induction of nitric oxide production in Wistar rat liver homogenate assessed as nitrate level at 1 mM; assay type: functional, tissue-based; details: TDE = time-dependent effect
[3] = system: Liver; assay: Induction of nitric oxide production in Wistar rat liver homogenate assessed as nitrite level at 1 mM after 1 to 150 mins; assay type: functional, tissue-based
[4] = system: Liver; assay: Induction of nitric oxide production in Wistar rat liver homogenate assessed as NOx level at 1 mM; assay type: functional, tissue-based; details: TDE = time-dependent effect
[5] = system: Thoracic aorta; assay: Ex vivo vasorelaxant activity in Wistar rat endothelium thoracic aortic ring assessed as reduction of KCl-induced contraction; assay type: functional, tissue-based; procedure, shortened: as §1
[6] = system: Liver; assay: Induction of nitric oxide production in Wistar rat liver homogenate assessed as NOx level at 1 mM after 1 to 150 mins; assay type: functional, tissue-based
[7] = system: Liver; assay: Induction of nitric oxide production in Wistar rat liver homogenate assessed as nitrite level at 1 mM; assay type: functional, tissue-based; details: TDE = time-dependent effect
[8] = system: Liver; assay: Induction of nitric oxide production in Wistar rat liver homogenate assessed as nitrate level at 1 mM after 1 to 150 mins; assay type: functional, tissue-based
[9] = system: Thoracic aorta; assay: Ex vivo vasorelaxant activity in Wistar rat endothelium thoracic aortic ring assessed as reduction of KCl-induced contraction at 0.001 uM to 10 uM relative to control; assay type: functional; procedure, shortened: as §1
[10] = biological target: T1, Prostaglandin G/H synthase 1 (Mus musculus) (UniProt P22437); assay: Inhibition of COX-1 in mouse J774 cells using arachidonic acid as substrate assessed as inhibition of prostaglandin E2 production at 10 uM preincubated for 15 mins followed by substrate addition measured after 30 mins by RIA; assay type: cell-based
T1 sequence (whole entry): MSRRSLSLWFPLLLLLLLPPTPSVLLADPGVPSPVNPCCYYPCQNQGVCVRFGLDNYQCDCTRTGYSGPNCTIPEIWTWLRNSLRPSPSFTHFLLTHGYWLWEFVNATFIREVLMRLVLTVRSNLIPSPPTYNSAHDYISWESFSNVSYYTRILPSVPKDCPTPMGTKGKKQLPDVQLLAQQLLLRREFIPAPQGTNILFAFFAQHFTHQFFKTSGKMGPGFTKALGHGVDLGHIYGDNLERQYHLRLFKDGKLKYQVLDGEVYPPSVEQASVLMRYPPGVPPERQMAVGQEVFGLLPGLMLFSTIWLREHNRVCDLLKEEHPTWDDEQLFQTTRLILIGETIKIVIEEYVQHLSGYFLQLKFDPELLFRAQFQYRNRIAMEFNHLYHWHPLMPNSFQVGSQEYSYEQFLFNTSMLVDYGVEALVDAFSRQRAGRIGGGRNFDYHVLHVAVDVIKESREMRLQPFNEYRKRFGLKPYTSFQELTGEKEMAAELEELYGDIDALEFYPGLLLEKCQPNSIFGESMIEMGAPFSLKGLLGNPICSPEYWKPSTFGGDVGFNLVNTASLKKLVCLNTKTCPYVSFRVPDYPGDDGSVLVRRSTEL
Procedure, shortened: (§2)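 J774 murine macrophages pretreated 15 min with compound (10 µM; lower concentrations 0.01–1 µM where needed), then incubated 30 min at 37 °C with 15 µM arachidonic acid; supernatant PGE2 measured by RIA. Triplicate wells, mean of three experiments of percent inhibition versus control; IC50 by sigmoidal fit.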

[11] = system: Mus musculus; assay: Analgesic activity in po dosed Swiss albino mouse assessed as reduction of acetic acid-induced writhing measured every 10 mins after 5 mins of administration; assay type: functional, organism-based
Procedure, shortened: (§3)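 Male Swiss albino mice (23–25 g), compound given orally in CMC vehicle; writhing induced by 0.6% acetic acid (10 mL/kg) ip. Stretching movements counted for 10 min, starting 5 min after administration; percent reduction versus CMC-treated animals.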

[12] = biological target: T2, Prostaglandin G/H synthase 1 (Mus musculus, UniProt P22437); assay: Inhibition of COX-1 in mouse J774 cells using arachidonic acid as substrate assessed as inhibition of prostaglandin E2 production preincubated for 15 mins followed by substrate addition measured after 30 mins by RIA; assay type: cell-based; procedure, shortened: as §2
T2 sequence (P22437 whole entry): T1 sequence (whole entry)

[13] = system: J774; assay: Selectivity index, ratio of IC50 for COX-1 to IC50 for COX-2 in mouse J774 cells; assay type: cell-based
Procedure, shortened: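 J774 macrophages stimulated 24 h with E. coli LPS (10 µg/mL) to induce COX-2, with or without compound (0.01–10 µM); supernatant PGE2 by RIA. Triplicate wells, three experiments, percent inhibition versus control, IC50 by sigmoidal fit; selectivity as COX-1/COX-2 IC50 ratio.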

[14] = system: Mus musculus; assay: Analgesic activity in Swiss albino mouse assessed as reduction of acetic acid-induced writhing at 40 mg/kg, po measured every 10 mins after 5 mins of administration relative to control; assay type: functional; parameters: scale not given: the % may be the effect or the level left; procedure, shortened: as §3
[15] = biological target: T3, Prostaglandin G/H synthase 2 (Mus musculus, UniProt Q05769); assay: Inhibition of LPS-induced COX-2 in mouse J774 cells using arachidonic acid as substrate assessed as inhibition of prostaglandin E2 production preincubated for 15 mins followed by substrate addition measured after 30 mins by RIA; assay type: cell-based
T3 sequence (Q05769 whole entry): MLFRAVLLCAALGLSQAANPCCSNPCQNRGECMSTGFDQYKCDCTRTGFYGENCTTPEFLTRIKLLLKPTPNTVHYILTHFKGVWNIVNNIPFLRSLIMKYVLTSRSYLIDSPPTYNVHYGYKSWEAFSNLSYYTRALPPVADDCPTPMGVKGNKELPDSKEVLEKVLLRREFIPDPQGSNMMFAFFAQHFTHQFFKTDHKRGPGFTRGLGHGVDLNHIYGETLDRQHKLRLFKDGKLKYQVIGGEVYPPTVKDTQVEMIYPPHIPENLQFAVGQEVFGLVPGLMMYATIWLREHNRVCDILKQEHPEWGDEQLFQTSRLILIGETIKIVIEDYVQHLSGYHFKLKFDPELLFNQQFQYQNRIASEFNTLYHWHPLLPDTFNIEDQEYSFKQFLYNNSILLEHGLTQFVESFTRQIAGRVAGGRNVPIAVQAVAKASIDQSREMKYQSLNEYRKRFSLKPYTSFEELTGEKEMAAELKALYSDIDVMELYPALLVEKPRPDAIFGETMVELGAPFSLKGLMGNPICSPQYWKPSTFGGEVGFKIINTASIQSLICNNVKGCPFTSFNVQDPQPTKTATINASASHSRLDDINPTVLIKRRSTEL

[16] = biological target: T4, Prostaglandin G/H synthase 2 (Mus musculus) (UniProt Q05769); assay: Inhibition of LPS-induced COX-2 in mouse J774 cells using arachidonic acid as substrate assessed as inhibition of prostaglandin E2 production at 10 uM preincubated for 15 mins followed by substrate addition measured after 30 mins by RIA; assay type: cell-based
T4 sequence (whole entry): T3 sequence (Q05769 whole entry)

[17] = system: Mus musculus; assay: Analgesic activity in Swiss albino mouse assessed as reduction of acetic acid-induced writhing at 10 mg/kg, po measured every 10 mins after 5 mins of administration relative to control; assay type: functional; parameters: scale not given: the % may be the effect or the level left; procedure, shortened: as §3
[18] = system: Mus musculus; assay: Analgesic activity in Swiss albino mouse assessed as reduction of acetic acid-induced writhing at 20 mg/kg, po measured every 10 mins after 5 mins of administration relative to control; assay type: functional; parameters: scale not given: the % may be the effect or the level left; procedure, shortened: as §3
[19] = system: Mus musculus; assay: Analgesic activity in Swiss albino mouse assessed as reduction of acetic acid-induced writhing at 3 mg/kg, po measured every 10 mins after 5 mins of administration relative to control; assay type: functional; parameters: scale not given: the % may be the effect or the level left; procedure, shortened: as §3
[20] = biological target: T5, Prostaglandin G/H synthase 2 (Homo sapiens, UniProt P35354); parameters: species or system Blood
T5 sequence (P35354 whole entry): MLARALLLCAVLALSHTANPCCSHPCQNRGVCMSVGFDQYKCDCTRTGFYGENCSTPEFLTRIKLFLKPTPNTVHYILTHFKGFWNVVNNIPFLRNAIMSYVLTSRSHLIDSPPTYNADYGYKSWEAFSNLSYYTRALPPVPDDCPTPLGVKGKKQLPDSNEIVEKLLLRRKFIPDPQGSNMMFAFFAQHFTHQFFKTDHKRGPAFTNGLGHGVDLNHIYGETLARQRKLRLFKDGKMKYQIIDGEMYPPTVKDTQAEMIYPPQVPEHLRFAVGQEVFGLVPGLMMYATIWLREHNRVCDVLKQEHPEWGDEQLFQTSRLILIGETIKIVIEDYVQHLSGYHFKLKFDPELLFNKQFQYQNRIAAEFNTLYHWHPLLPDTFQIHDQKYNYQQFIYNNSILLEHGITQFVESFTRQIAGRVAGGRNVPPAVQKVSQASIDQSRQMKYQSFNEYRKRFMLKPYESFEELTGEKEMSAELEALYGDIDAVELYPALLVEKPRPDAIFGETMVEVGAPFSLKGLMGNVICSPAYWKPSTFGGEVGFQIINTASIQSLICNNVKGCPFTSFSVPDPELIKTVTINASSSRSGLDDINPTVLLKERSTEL

[21] = biological target: Prostaglandin G/H synthase 1 (Homo sapiens, UniProt P23219); assay: Inhibition of COX-1 in human whole blood assessed as thromboxane B2 production by RIA
[22] = system: Mus musculus; assay: Antihyperalgesic activity in Swiss albino mouse assessed as reduction in carrageenan-induced inflammation at 10 mg/kg, po after 30 mins relative to control; assay type: functional; parameters: scale not given: the % may be the effect or the level left
[23] = system: Mus musculus; assay: Antiinflammatory activity in Swiss albino mouse assessed as reduction in carrageenan-induced paw edema at 10 mg/kg, po relative to control; assay type: functional; parameters: scale not given: the % may be the effect or the level left
Procedure, shortened: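 Intraplantar carrageenan, compound po in CMC; volume of right hind paw measured 4 h after carrageenan injection and compared with saline/carrageenan-treated controls; percent oedema reduction.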

[24] = system: Mus musculus; assay: Antihyperalgesic activity in Swiss albino mouse assessed as reduction in carrageenan-induced inflammation at 10 mg/kg, po after 120 mins relative to control; assay type: functional; parameters: scale not given: the % may be the effect or the level left
[25] = system: Mus musculus; assay: Antihyperalgesic activity in Swiss albino mouse assessed as reduction in carrageenan-induced inflammation at 10 mg/kg, po after 60 mins relative to control; assay type: functional; parameters: scale not given: the % may be the effect or the level left
[26] = system: Mus musculus; assay: Antihyperalgesic activity in Swiss albino mouse assessed as reduction in carrageenan-induced inflammation at 10 mg/kg, po after 90 mins relative to control; assay type: functional; parameters: scale not given: the % may be the effect or the level left

Sequence of Prostaglandin G/H synthase 1 (Homo sapiens, UniProt P23219) (P23219 whole entry): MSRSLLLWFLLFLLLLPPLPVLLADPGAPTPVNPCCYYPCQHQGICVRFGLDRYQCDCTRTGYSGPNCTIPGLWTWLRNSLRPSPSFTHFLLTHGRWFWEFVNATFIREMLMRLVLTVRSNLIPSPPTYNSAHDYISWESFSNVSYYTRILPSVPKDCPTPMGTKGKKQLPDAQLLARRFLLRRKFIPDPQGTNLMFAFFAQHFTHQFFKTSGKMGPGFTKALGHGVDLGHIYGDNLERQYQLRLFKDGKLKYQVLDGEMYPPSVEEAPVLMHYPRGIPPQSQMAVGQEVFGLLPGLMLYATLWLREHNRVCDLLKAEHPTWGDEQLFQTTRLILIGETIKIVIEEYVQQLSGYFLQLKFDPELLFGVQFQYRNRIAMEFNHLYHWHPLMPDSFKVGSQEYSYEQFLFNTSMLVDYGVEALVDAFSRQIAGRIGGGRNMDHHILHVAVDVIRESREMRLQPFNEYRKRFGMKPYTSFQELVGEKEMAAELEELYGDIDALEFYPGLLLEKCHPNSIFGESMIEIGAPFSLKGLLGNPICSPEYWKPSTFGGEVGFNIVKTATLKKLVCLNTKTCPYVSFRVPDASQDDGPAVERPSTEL

Row | IC50 [5] [µM] | inhibition [10] [%] | IC50 [12] [µM] | IC50 [15] [µM] | inhibition [16] [%] | SMILES | Activity [1] | Emax [9] [%] | Activity [11] | Ratio IC50 [13] | Activity [17] [%] | Activity [18] [%] | Activity [19] [%] | other results
1 | 0.468 |  |  |  |  | COc1ccc2cc([C@H](C)C(=O)OCCCCO[N+](=O)[O-])ccc2c1 [NAPROXCINOD] | inactive | 68 |  |  |  |  |  | Activity [2]: tde; Activity [3]: 27.6 µM; Activity [4]: tde; Activity [6]: 368 µM; Activity [7]: tde; Activity [8]: 340 µM
2 | 1.66 | 0 | > 10 | 0.25 | 100 | Cc1c(CC(=O)NCCCO[N+](=O)[O-])cc(-c2ccc(S(C)(=O)=O)cc2)n1-c1cccc(F)c1 | inactive | 69 | Dose-dependent effect | > 40 | 0 | 8.6 |  | Activity [14]: 30%
3 |  | 6 | > 10 |  | 89 | Cc1c(CC(=O)NC(CCO[N+](=O)[O-])C(=O)O)cc(-c2ccc(S(C)(=O)=O)cc2)n1-c1ccc(F)cc1 (racemic) | inactive |  | Dose-dependent effect | > 6.2 | 30 | 54 | 0 | 
4 |  | 0 | > 10 | 0.31 | 100 | Cc1c(CC(=O)NCCCO[N+](=O)[O-])cc(-c2ccc(S(C)(=O)=O)cc2)n1-c1ccc(F)cc1 |  |  | Dose-dependent effect | > 32 | 37 | 37 | 17 | 
5 |  | 0 | > 10 |  | 100 | Cc1c(CC(=O)NCCO)cc(-c2ccc(S(C)(=O)=O)cc2)n1-c1ccc(F)cc1 |  |  | Dose-dependent effect | > 33 | 37 | 61 |  | IC50 [20]: 1.4 µM; IC50 [21]: 1.9 µM
6 |  |  |  |  |  | Cc1ccc(-c2cc(C(F)(F)F)nn2-c2ccc(S(N)(=O)=O)cc2)cc1 [CELECOXIB] |  |  | Dose-dependent effect |  | 59 |  |  | Activity [22]: 45%; Activity [23]: 17%; Activity [24]: 39%; Activity [25]: 75%; Activity [26]: 56%

From ChEMBL document CHEMBL3102735, “Enhancing the pharmacodynamic profile of a class of selective COX-2 inhibiting nitric oxide donors” (Bioorg Med Chem, 2014)
